Drawing on BindingDB's records for doi:10.1021/jm049696n (Human Biomolecular Research Institute, 2005), this text covers IC50 for two compounds.

One data set has as its target CYP2D6 (Homo sapiens, UniProt P10635). Nature of the data set: Inhibitory concentration value against human cytochrome P-450 2D6. In short, it runs like this: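 Baculovirus insect-cell microsomes coexpressing each CYP with reductase and b5, in 0.2 M potassium phosphate pH 8.0. Vivid blue substrate O-dealkylation used 5 µM substrate with 10 nM enzyme for 2B6, 10 µM with 5 nM for 2C19, 10 µM with 10 nM for 2D6, and 10 µM with 5 nM for 2E1. Inhibitor 0.02–400 or 0.14–300 µM. NADPH-generating system, 40 min at room temperature, fluorescence 405/460 nm. IC50 is the mean of three ± SD.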

The target in a further data set is CYP2E1 (Homo sapiens, UniProt P05181). Put plainly: Inhibitory concentration value against human cytochrome P-450 2E1. In short, it runs like this:
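Baculovirus-expressed CYP2E1 (co-expressing P450 reductase and cytochrome b5), 5 nM final, with 10 µM Vivid blue substrate in 0.2 M potassium phosphate pH 8.0. Inhibitor at eight levels from 0.02 to 400 µM, or six from 0.14 to 300 µM. Started with an NADPH-generating system, then 40 min at room temperature. O-dealkylated product read by fluorescence (ex 405/em 460 nm). IC50 is the mean of three experiments.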

A further data set addresses CYP3A4 (Homo sapiens, UniProt P08684). Put plainly: Inhibitory concentration value against human cytochrome P-450 3A4. In a few lines: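 Human liver microsomes (0.4 mg) in 0.05 M potassium phosphate, pH 7.5, with an NADPH-generating system, DETAPAC and 3 mM MgCl2. Inhibitor at 0.02–400 µM. Started with 0.2 mM testosterone and run 30 min at 37 °C with shaking. Stopped with ethyl acetate, then extracted. 6β-hydroxytestosterone measured by reverse-phase HPLC with UV detection at 254 nm. IC50 values are the mean of at least three determinations ± SD.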

For orientation: IC50 means the concentration that gives 50% inhibition.

Some results are limits rather than exact numbers.

CYP3A4, sequence (P08684 whole entry): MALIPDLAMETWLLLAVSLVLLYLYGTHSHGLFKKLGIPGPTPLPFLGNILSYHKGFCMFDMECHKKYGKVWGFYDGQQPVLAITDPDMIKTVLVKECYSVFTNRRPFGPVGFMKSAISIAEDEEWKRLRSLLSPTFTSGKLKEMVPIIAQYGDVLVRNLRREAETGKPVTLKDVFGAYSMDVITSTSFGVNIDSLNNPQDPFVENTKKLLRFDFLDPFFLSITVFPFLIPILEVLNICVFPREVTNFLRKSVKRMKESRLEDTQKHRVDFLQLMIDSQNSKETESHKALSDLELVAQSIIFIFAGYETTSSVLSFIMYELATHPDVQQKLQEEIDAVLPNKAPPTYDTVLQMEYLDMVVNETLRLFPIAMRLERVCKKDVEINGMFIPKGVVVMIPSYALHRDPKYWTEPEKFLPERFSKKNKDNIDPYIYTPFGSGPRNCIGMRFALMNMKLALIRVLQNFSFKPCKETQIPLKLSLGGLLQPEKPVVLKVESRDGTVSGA
CYP2D6, sequence (P10635 whole entry): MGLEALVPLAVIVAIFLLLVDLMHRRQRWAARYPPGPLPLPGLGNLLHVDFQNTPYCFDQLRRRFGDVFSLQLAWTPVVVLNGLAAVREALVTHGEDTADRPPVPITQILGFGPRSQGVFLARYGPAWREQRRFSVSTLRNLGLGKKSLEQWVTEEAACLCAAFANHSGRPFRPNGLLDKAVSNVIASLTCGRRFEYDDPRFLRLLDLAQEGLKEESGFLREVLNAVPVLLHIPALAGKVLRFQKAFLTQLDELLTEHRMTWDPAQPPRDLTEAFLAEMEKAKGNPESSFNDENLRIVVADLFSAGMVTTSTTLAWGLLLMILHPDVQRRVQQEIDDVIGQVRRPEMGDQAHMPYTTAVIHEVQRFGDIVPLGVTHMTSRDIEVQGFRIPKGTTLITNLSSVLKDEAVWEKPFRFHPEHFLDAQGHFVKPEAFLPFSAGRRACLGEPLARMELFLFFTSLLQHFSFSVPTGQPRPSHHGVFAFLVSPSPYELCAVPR
CYP2E1, sequence (P05181 whole entry): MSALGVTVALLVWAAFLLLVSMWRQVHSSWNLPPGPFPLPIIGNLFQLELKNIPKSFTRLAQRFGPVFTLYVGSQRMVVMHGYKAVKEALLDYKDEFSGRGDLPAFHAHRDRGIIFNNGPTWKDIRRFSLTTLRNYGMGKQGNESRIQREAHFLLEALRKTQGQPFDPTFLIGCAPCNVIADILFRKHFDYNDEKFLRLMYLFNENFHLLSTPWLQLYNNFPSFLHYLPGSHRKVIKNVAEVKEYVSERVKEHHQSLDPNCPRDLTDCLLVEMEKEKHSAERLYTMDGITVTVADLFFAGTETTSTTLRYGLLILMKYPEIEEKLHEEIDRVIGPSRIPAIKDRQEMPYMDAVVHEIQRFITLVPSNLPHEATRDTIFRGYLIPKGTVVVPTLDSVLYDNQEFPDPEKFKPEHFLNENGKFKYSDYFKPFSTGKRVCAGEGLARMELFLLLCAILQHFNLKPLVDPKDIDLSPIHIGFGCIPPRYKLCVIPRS

For `O=NCc1ccc(-c2cccnc2)o1` [US8609708, 24], the IC50 at CYP2D6, against CYP2E1 and on CYP3A4 was over 400 µM in each case.

For `NCc1ccc(-c2cccnc2)s1` [US8609708, 31], the concentration for half-maximal inhibition (IC50) at CYP2D6 was determined as 197 µM; against CYP3A4, 77.5 µM.
